Data published in article PMC9394215 (Journal for Immunotherapy of Cancer, 2022).

How the values were obtained:
human CD39 = biological target: T1, human CD39 (Homo sapiens, UniProt P49961); test: Inhibition type experiments, malachite green assay on recombinant human CD39; type: biochemical
T1 sequence (P49961 1-510): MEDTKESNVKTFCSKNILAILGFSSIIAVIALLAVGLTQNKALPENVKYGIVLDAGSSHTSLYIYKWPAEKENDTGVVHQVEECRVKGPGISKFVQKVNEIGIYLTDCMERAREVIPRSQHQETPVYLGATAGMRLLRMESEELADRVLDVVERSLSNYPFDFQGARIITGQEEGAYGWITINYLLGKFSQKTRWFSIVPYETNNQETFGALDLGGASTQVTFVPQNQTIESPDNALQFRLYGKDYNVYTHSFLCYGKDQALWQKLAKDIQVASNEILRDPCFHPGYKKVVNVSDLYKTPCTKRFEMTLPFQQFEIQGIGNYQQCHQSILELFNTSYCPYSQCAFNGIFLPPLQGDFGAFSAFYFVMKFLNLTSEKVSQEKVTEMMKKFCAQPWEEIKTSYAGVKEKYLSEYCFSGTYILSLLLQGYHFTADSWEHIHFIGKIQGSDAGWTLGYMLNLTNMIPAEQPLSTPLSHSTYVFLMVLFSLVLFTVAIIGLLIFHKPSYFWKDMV

NPP3 = biological target: T2, NPP3 (Homo sapiens, UniProt O14638); test: NPP3 assay; type: biochemical
T2 sequence (O14638 31-875 limits assumed): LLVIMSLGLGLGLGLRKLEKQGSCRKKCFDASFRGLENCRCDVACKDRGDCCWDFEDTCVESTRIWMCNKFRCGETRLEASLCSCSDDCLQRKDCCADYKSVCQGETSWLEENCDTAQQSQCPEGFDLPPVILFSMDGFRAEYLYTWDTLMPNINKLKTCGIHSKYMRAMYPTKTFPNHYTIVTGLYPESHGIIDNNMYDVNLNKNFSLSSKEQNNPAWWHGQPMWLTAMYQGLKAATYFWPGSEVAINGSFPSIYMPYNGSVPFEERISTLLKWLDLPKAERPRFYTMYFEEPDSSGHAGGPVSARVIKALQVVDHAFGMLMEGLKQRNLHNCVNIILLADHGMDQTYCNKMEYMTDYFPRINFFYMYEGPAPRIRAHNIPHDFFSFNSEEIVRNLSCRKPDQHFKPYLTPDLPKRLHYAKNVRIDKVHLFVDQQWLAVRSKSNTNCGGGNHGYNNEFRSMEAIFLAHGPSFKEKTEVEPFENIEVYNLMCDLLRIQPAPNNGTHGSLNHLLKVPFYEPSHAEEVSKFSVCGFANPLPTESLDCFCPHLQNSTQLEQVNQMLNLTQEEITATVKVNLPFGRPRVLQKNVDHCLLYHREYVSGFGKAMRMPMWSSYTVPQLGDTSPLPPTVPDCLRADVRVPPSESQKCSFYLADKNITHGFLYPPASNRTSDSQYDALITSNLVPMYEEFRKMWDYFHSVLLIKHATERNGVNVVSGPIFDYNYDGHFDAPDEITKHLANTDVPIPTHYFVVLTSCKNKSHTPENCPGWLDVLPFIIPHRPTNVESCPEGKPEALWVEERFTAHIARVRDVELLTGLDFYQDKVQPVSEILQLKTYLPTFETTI
Procedure, shortened: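 Purified soluble NPP3 (95 ng, Sf9-expressed) was incubated with 50 µM (final) test compound, 2% DMSO and 400 µM p-nitrophenyl thymidine 5'-monophosphate. Reactions were stopped with 1 M NaOH, and p-nitrophenolate was read at 400 nm.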

NPP4 = biological target: T3, NPP4 (Homo sapiens, UniProt Q9Y6X5); test: NPP4 assay; type: biochemical
T3 sequence (Q9Y6X5 16-407 limits assumed): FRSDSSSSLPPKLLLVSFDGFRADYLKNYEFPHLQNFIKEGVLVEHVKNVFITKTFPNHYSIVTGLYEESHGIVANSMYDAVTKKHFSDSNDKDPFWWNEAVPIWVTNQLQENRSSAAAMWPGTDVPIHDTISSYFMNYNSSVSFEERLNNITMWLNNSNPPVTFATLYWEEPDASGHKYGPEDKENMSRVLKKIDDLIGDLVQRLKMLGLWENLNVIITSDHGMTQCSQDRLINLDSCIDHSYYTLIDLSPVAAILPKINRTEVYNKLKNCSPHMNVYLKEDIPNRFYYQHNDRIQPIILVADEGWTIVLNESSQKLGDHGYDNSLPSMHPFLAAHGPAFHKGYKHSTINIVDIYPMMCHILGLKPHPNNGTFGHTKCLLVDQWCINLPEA
Procedure, shortened: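 Purified soluble NPP4 (1200 ng, Sf9-expressed) was incubated with 50 µM test compound, 2% DMSO and 300 µM diadenosine tetraphosphate. Buffer: 10 mM HEPES, 2 mM CaCl2, 1 mM MgCl2, pH 8.0; 90 min at 37°C with shaking. The reaction was heat-stopped (90°C, 5 min) and chilled on ice. Product ATP was quantified by capillary electrophoresis.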

NPP5 = biological target: T4, NPP5 (Homo sapiens, UniProt Q9UJA9); test: NPP5 assay; type: biochemical
T4 sequence (Q9UJA9 25-431 limits assumed): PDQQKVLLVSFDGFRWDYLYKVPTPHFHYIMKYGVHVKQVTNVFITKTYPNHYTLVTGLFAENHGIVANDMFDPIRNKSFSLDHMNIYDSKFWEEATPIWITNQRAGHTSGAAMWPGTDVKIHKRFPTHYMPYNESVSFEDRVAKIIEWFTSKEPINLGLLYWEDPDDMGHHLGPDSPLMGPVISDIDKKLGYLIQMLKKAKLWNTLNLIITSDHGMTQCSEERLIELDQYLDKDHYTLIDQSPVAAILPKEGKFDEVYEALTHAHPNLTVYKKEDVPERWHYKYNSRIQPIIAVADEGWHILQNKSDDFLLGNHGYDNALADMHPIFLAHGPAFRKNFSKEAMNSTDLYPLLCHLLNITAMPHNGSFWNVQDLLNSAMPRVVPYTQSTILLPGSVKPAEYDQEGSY
Procedure, shortened: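 Either CD38 (5 ng) or NPP5 (250 ng) was mixed with 50 µM test compound and 100 µM NAD+ as substrate. For CD38 the reaction buffer was 10 mM HEPES, pH 7.4.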

[1] = test system: TNBC (MDA-MB-231) cell membrane preparations; test: Malachite green assay, ATP hydrolysis by TNBC cell membrane preparations; type: biochemical, human; conditions: increasing concentrations of ceritinib, 50 µM ATP
Procedure, shortened: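 Crude membranes came from ~90% confluent MDA-MB-231 or Ma-Mel-65 cells. Cells were homogenised in Tris/EDTA/saccharose/PMSF buffer, pH 7.4, and centrifuged at 1000 g, then 48,000 g for 1 h at 4°C. Pellets were washed and stored at −80°C in 50 mM Tris-HCl, pH 7.4. ATP hydrolysis (50 µM ATP, HEPES/Ca/Mg pH 7.4) was run with increasing test compound concentrations for 15 min at 37°C. Phosphate was read by malachite green (600 nm); triplicates, n=3.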

ALK = conditions: ref 59 60; cited from earlier work
[2] = read-out: % inhibition at 50 µM

Ki (human CD39): 11 µM
inhibition type (human CD39; Km unchanged, Vmax decreased, Hanes-Woolf plot): non-competitive, allosteric
IC50 (NPP3): > 50 µM
inhibition at 50 µM (NPP3; [2]): 1%
IC50 (NPP4): > 50 µM
inhibition at 50 µM (NPP4; [2]): 15%
IC50 (NPP5): > 50 µM
inhibition at 50 µM (NPP5; [2]): 1%
Structure (SMILES): Cc1cc(Nc2ncc(Cl)c(Nc3ccccc3S(=O)(=O)C(C)C)n2)c(OC(C)C)cc1C1CCNCC1 [ceritinib, Ceritinib]
ATPase activity of cancer cell membranes [1]: decreased significantly
IC50 value against ALK (ALK): subnanomolar range
